Results on 4 compounds are retold here after ChEMBL document CHEMBL1158857, “New steroidal alkaloids from Buxus longifolia” (1997).

The subject of experiment [1] is Salmonella typhi. In words: (§1) Antibacterial activity against Salmonella typhi assessed per 100 uL of nutrient broth after 24 hrs by tube broth dilution method. The class given is functional, Salmonella enterica subsp. enterica serovar Typhi. Put shortly:
(§2)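 Tube broth dilution in nutrient broth against sensitive Salmonella typhi: 0.1 mL culture (10^4-10^6 cells/mL) was added to tubes holding 1 mL of test sample at different concentrations plus 1 mL nutrient broth. Tubes were incubated 24 h at 37 °C, growth inhibition was observed, and MIC was recorded. Ampicillin was run the same way as the standard.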
(In general: In broth dilution the organism is exposed to a series of concentrations in liquid medium.)

Experiment [2] concerns Shigella flexneri. As to the kind of experiment: Antibacterial activity against Shigella flexneri at 100 ug/100 uL after 24 hrs by tube broth dilution method. The format is functional.
For experiment [3], the system named is Shigella flexneri. In words: Antibacterial activity against Shigella flexneri at 200 ug/100 uL after 24 hrs by tube broth dilution method. The format is functional.
Experiment [4] has as its system Salmonella typhi. The experiment is described as §1. The format is functional, Salmonella enterica subsp. enterica serovar Typhi. Put shortly: as §2
The source holds these as a separate data set.

Experiment [5] relates to Pseudomonas aeruginosa. In words: Antibacterial activity against Pseudomonas aeruginosa at 100 ug/100 uL after 24 hrs by tube broth dilution method. The class given is functional.
Experiment [6] concerns Pseudomonas aeruginosa. As to the kind of experiment: Antibacterial activity against Pseudomonas aeruginosa at 200 ug/100 uL after 24 hrs by tube broth dilution method. The class given is functional.
The subject of experiment [7] is Pseudomonas aeruginosa. As to the kind of experiment: Antibacterial activity against Pseudomonas aeruginosa assessed per 100 uL of nutrient broth after 24 hrs by tube broth dilution method. The class given is functional. The method in brief: (§3)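 Tube broth dilution in nutrient broth. Sensitive bacterial culture (0.1 mL of 10^4-10^6 cells/mL) added to tubes holding 1 mL test sample at different concentrations plus 1 mL nutrient broth. Incubated 24 h at 37 °C, then growth inhibition scored visually. Ampicillin run the same way as reference. Minimum inhibitory concentration taken from the dilution series.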

Experiment [8] relates to Escherichia coli. As to the kind of experiment: Antibacterial activity against Escherichia coli at 100 ug/100 uL after 24 hrs by tube broth dilution method. The format is functional.
For experiment [9], the system named is Escherichia coli. In words: Antibacterial activity against Escherichia coli at 200 ug/100 uL after 24 hrs by tube broth dilution method. The class given is functional.
Experiment [10] deals with Salmonella typhi. In words: Antibacterial activity against Salmonella typhi at 100 ug/100 uL after 24 hrs by tube broth dilution method. The class given is functional, Salmonella enterica subsp. enterica serovar Typhi. More on the design: unit not given here.
Experiment [11] deals with Salmonella typhi. As to the kind of experiment: Antibacterial activity against Salmonella typhi at 200 ug/100 uL after 24 hrs by tube broth dilution method. More on the design: unit not given here. The format is functional, Salmonella enterica subsp. enterica serovar Typhi.
In experiment [12] the test system is Escherichia coli. As to the kind of experiment: Antibacterial activity against Escherichia coli assessed per 100 uL of nutrient broth after 24 hrs by tube broth dilution method. The format is functional. The method in brief:
as §3

Structures are written as SMILES.

`CC1(C)S[C@@H]2[C@H](NC(=O)[C@H](N)c3ccccc3)C(=O)N2[C@H]1C(=O)O` [AMPICILLIN]: the MIC in the experiment on Salmonella typhi [1] amounted to 30 µg; in the experiment with Salmonella typhi [4], 30 µg; against Pseudomonas aeruginosa [7], 40 µg. Moreover, the inhibition zone (IZ) was found to be 11 mm in the experiment with Shigella flexneri [2]; 11 mm with Shigella flexneri [3]; 11 mm in the experiment on Pseudomonas aeruginosa [5]; 11 mm in the experiment with Pseudomonas aeruginosa [6]; 11 mm in the experiment on Escherichia coli [8]; 12 mm with Escherichia coli [9].

As to `CN[C@@H](C)[C@H]1[C@H](O)C[C@@]2(C)[C@@H]3CC[C@H]4C(C)(C)[C@@H](N(C)C)C=C[C@@]45C[C@@]35CC[C@]12C` [BUXASAMARINE], the “inhibition zone (IZ)” value turned out to be 6 with Salmonella typhi [10]; 8 in the experiment with Salmonella typhi [11]; 7 mm in the experiment with Shigella flexneri [3]; 7 mm in the experiment with Pseudomonas aeruginosa [5]; 9 mm in the experiment with Pseudomonas aeruginosa [6]. In addition, the MIC against Salmonella typhi [1] stood at 100 µg; with Salmonella typhi [4] it was 150 µg; in the experiment on Pseudomonas aeruginosa [7] it was 50 µg.

Turning to `C=C1[C@@H](N(C)C(C)=O)CC[C@]23C[C@]24CC[C@]2(C)[C@@H]([C@H](C)NC)CC[C@@]2(C)[C@@H]4CC[C@@H]13` [CYCLOBUXAMIDINE], the “inhibition zone (IZ)” value in the experiment with Salmonella typhi [10] stood at 6; with Salmonella typhi [11] it was 6; in the experiment with Escherichia coli [9] it was 6 mm. Besides, the MIC worked out at 150 µg against Salmonella typhi [1] and 200 µg with Escherichia coli [12].

In the case of `CC(=O)O[C@@H]1C[C@@]2(C)[C@@H]3C[C@@H]4OC[C@]5(C)[C@@H](NC(=O)c6ccccc6)CCC(=CC3=CC[C@]2(C)[C@H]1[C@H](C)N(C)C)[C@@H]45` [CYCLOBUXEINE F], the “inhibition zone (IZ)” value in the experiment with Salmonella typhi [10] stood at 7; with Salmonella typhi [11], 8; with Shigella flexneri [2] it was 7 mm; in the experiment on Shigella flexneri [3], 7 mm; in the experiment on Pseudomonas aeruginosa [5], 6 mm; in the experiment on Pseudomonas aeruginosa [6], 8 mm. The MIC against Salmonella typhi [1] turned out to be 100 µg; against Salmonella typhi [4], 100 µg; against Pseudomonas aeruginosa [7], 10 µg.
